In ChEMBL document CHEMBL3745596, “Chlorophenoxy aminoalkyl derivatives as histamine H(3)R ligands and antiseizure agents” (Bioorg Med Chem, 2016):
pKi: −log10 of the molar value. Activity calls are given as the source filed them.

What was measured:
Mus musculus [1] = experiment: Neurotoxicity in CF1 albino mouse at 30 mg/kg, ip after 4 hrs by rotarod test; type: toxicity, organism-based; conditions: in vivo
Procedure, shortened: (§1)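 Rotarod neurotoxicity in male albino CF-1 mice dosed ip with compound suspended in 0.5% methylcellulose. Animal placed on a 1 inch diameter knurled plastic rod rotating at 6 rpm. Neurotoxicity scored when the animal falls off three times within 1 min. Readout is number of animals toxic/number tested at the stated time after dosing. TD50 with 95% confidence interval from the quantitative study.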

Mus musculus [2] = experiment: Anticonvulsant activity in CF1 albino mouse assessed as protection against maximal electroshock-induced seizure at 100 mg/kg, ip after 0.5 hrs; type: functional, organism-based
Procedure, shortened: (§2)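 Male CF-1 mice dosed ip as suspension in 0.5% methylcellulose. Corneal electrodes deliver 60 Hz alternating current, 50 mA for […], after a drop of 0.5% tetracaine HCl in 0.9% NaCl per eye. Protection means abolition of hindlimb tonic extension; scored as protected/tested, or ED50 with 95% confidence interval.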

Rattus norvegicus [3] = experiment: Neurotoxicity in Sprague-Dawley rat at 30 mg/kg, ip after 0.5 hrs by rotarod test; type: toxicity, organism-based; conditions: in vivo
Procedure, shortened: (§3)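 Male Sprague–Dawley rats given compound ip as a suspension in 0.5% methylcellulose, groups of four. Rotarod: 1 inch knurled rod at 6 rpm; three falls within 1 min counts as neurotoxic. Scored as number toxic/number tested at pretreatment times between 0.25 and 4 h, or at the stated time.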

Rattus norvegicus [4] = experiment: Neurotoxicity in Sprague-Dawley rat at 30 mg/kg, ip after 1 hr by rotarod test; type: toxicity, organism-based; conditions: in vivo; procedure, shortened: as §3
Mus musculus [5] = experiment: Anticonvulsant activity in ip dosed CF1 albino mouse assessed as protection against subcutaneous pentetrazole-induced seizure after 0.25 hrs; type: functional
Procedure, shortened: (§4)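 Male CF-1 mice, ip in 0.5% methylcellulose; pentetrazole at CD97 (85 mg/kg) injected subcutaneously in a loose fold of neck skin. Observed 30 min; absence of even a threshold seizure (single clonic spasm lasting at least 5 s) counted as protection. Scored protected/tested, or ED50.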

Histamine H3 receptor = Histamine H3 receptor (Homo sapiens, UniProt Q9Y5N1); experiment: Displacement of [3H]-Nalpha-methylhistamine from human recombinant histamine H3 receptor expressed in HEK293 cells after 90 mins; type: cell-based
Rattus norvegicus [6] = experiment: Neurotoxicity in Sprague-Dawley rat at 30 mg/kg, ip after 4 hrs by rotarod test; type: toxicity, organism-based; conditions: in vivo; procedure, shortened: as §3
Rattus norvegicus [7] = experiment: Neurotoxicity in Sprague-Dawley rat at 30 mg/kg, ip after 0.25 hrs by rotarod test; type: toxicity, organism-based; conditions: in vivo; procedure, shortened: as §3
Mus musculus [8] = experiment: Neurotoxicity in CF1 albino mouse assessed as unable to grasp rotarod, death, diarrhea, loss of righting reflux and clonic seizure at 100 mg/kg, ip after 0.5 hrs by rotarod test; type: toxicity, organism-based; conditions: in vivo
Procedure, shortened: (§5)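 Male albino CF-1 mice dosed ip with compound suspended in 0.5% methylcellulose, then placed on a 1-inch knurled plastic rod turning at 6 rpm. A fall three times within 1 min counted as neurotoxicity. Observations were made at 0.5 h and 4 h after dosing. Result given as animals showing toxicity per animals tested, with the kind of toxicity recorded.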

Mus musculus [9] = experiment: Anticonvulsant activity in CF1 albino mouse assessed as protection against maximal electroshock-induced seizure at 3 mg/kg, ip after 0.5 hrs; type: functional, organism-based; procedure, shortened: as §2
Mus musculus [10] = experiment: Neurotoxicity in CF1 albino mouse at 3 mg/kg, ip after 0.5 hrs by rotarod test; type: toxicity, organism-based; conditions: in vivo; procedure, shortened: as §1
Mus musculus [11] = experiment: Anticonvulsant activity in CF1 albino mouse assessed as protection against subcutaneous pentetrazole-induced seizure at 30 mg/kg, ip after 0.5 hrs; type: functional, organism-based; procedure, shortened: as §4
Rattus norvegicus [12] = experiment: Anticonvulsant activity in Sprague-Dawley rat assessed as protection against maximal electroshock-induced seizure at 30 mg/kg, ip after 0.5 hrs; type: functional, organism-based
Mus musculus [13] = experiment: Anticonvulsant activity in CF1 albino mouse assessed as protection against 6 Hz-psychomotor-induced seizure at 30 mg/kg, ip after 0.25 to 4 hrs; type: functional, organism-based
Procedure, shortened: (§6)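 Male CF-1 mice, ip suspension in 0.5% methylcellulose. Corneal stimulation 0.2 ms monopolar rectangular pulses at 6 Hz, 32 mA for 3 s via constant-current device; mice without minimal clonic phase seizure counted protected. Groups of four; read at 0.25, 0.5, 1, 2, 4 h; result as protected/tested.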

Rattus norvegicus [14] = experiment: Anticonvulsant activity in Sprague-Dawley rat assessed as protection against maximal electroshock-induced seizure at 30 mg/kg, ip after 1 hr; type: functional, organism-based
Mus musculus [15] = experiment: Neurotoxicity in ip dosed CF1 albino mouse after 0.5 hrs by rotarod test; type: toxicity, organism-based; conditions: in vivo; procedure, shortened: as §1
Rattus norvegicus [16] = experiment: Anticonvulsant activity in Sprague-Dawley rat assessed as protection against pilocarpine-induced convulsive status epilepticus at 50 mg/kg, ip; type: functional, organism-based
Procedure, shortened: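 Male Sprague Dawley rats (150–180 g) dosed ip, pilocarpine 50 mg/kg ip given; compound dosed immediately at first behavioral Stage 3 seizure or 30 min later. Number protected from Racine Stage 3 or greater seizures recorded.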

Mus musculus [17] = experiment: Neurotoxicity in CF1 albino mouse at 30 mg/kg, ip after 0.5 hrs by rotarod test; type: toxicity, organism-based; conditions: in vivo; procedure, shortened: as §1
Rattus norvegicus [18] = experiment: Neurotoxicity in ip dosed Sprague-Dawley rat after 0.5 hrs by rotarod test; type: toxicity, organism-based; conditions: in vivo
Mus musculus [19] = experiment: Anticonvulsant activity in CF1 albino mouse assessed as protection against 6 Hz-psychomotor-induced seizure at 60 mg/kg, ip after 4 hrs; type: functional, organism-based; procedure, shortened: as §6
Mus musculus [20] = experiment: Neurotoxicity in CF1 albino mouse at 60 mg/kg, ip after 1 to 4 hrs by rotarod test; type: toxicity, organism-based; conditions: in vivo; procedure, shortened: as §1
Rattus norvegicus [21] = experiment: Neurotoxicity in Sprague-Dawley rat at 30 mg/kg, ip after 2 hrs by rotarod test; type: toxicity, organism-based; conditions: in vivo; procedure, shortened: as §3
Mus musculus [22] = experiment: Analgesic activity in mouse assessed as inhibition of formalin-induced paw licking behavior at 16 mg/kg, ip after 0.25 hrs; type: functional, organism-based
Procedure, shortened: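 Male albino mice, ip in 0.5% methylcellulose; 0.5% formalin injected sub-dermally into right hindpaw plantar surface 0.25 h after dosing. Paw licking observed for the first 2 min of each 5-min epoch up to 40 min after dosing; cumulative licking duration compared with vehicle-pretreated group, acute and inflammatory phases.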

Mus musculus [23] = experiment: Neurotoxicity in CF1 albino mouse at 10 mg/kg, ip after 0.5 hrs by rotarod test; type: toxicity, organism-based; conditions: in vivo
Procedure, shortened: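 Rotarod neurotoxicity in male CF-1 mice dosed ip as 0.5% methylcellulose suspension: mouse placed on 1 inch knurled rod rotating at 6 rpm; toxicity when the animal falls off three times within 1 min, with other signs noted. Scored as toxic/tested at 0.5 h and 4 h.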

Mus musculus [24] = experiment: Neurotoxicity in CF1 albino mouse assessed as unable to grasp rotarod and death at 300 mg/kg, ip after 0.5 hrs by rotarod test; type: toxicity, organism-based; conditions: in vivo; procedure, shortened: as §5
Mus musculus [25] = experiment: Neurotoxicity in CF1 albino mouse at 100 mg/kg, ip after 4 hrs by rotarod test; type: toxicity, organism-based; conditions: in vivo; procedure, shortened: as §1
Mus musculus [26] = experiment: Neurotoxicity in ip dosed CF1 albino mouse after 0.25 hrs by rotarod test; type: toxicity, organism-based; conditions: in vivo
Procedure, shortened: as §1, with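 “dosing.” for “dosing. TD50 with 95% confidence interval from the quantitative study.”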

Mus musculus [27] = experiment: Neurotoxicity in CF1 albino mouse at 30 mg/kg, ip after 0.25 to 4 hrs by rotarod test; type: toxicity, organism-based; conditions: in vivo; procedure, shortened: as §1
Rattus norvegicus [28] = experiment: Anticonvulsant activity in ip dosed Sprague-Dawley rat assessed as protection against maximal electroshock-induced seizure after 1 hr; type: functional
Mus musculus [29] = experiment: Anticonvulsant activity in CF1 albino mouse assessed as protection against maximal electroshock-induced seizure at 30 mg/kg, ip after 4 hrs; type: functional, organism-based; procedure, shortened: as §2
Mus musculus [30] = experiment: Anticonvulsant activity in CF1 albino mouse assessed as protection against subcutaneous pentetrazole-induced seizure at 100 mg/kg, ip after 0.5 hrs; type: functional, organism-based; procedure, shortened: as §4

Chain of Histamine H3 receptor (Q9Y5N1 whole entry): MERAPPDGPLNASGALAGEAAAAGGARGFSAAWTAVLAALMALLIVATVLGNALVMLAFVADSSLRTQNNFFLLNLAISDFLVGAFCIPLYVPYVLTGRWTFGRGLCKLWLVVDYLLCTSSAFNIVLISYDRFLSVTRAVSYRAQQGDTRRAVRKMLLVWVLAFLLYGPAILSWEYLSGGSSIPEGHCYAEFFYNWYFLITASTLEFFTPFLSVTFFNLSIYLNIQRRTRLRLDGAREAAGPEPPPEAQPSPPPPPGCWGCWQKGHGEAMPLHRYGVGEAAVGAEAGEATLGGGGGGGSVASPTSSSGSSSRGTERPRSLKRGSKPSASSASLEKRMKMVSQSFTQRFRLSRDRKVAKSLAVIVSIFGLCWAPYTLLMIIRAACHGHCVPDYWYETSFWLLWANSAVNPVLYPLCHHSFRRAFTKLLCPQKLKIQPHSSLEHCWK

## CC1CCCN(CCCCCCCOc2ccc(Cl)cc2)C1.O=C(O)C(=O)O (stereo unspecified)
Mus musculus [1]
  Activity: Non-toxic
Mus musculus [2]
  Activity: Active
Rattus norvegicus [3]
  Activity: Non-toxic
Rattus norvegicus [4]
  Activity: Non-toxic
Mus musculus [5]
  ED50: > 47 mg/kg
Histamine H3 receptor
  pKi: 6.74
Rattus norvegicus [6]
  Activity: Non-toxic
Rattus norvegicus [7]
  Activity: Non-toxic
Mus musculus [8]
  Activity: Toxic
Mus musculus [9]
  Activity: inactive
Mus musculus [10]
  Activity: Non-toxic
Mus musculus [11]
  Activity: inactive
Rattus norvegicus [12]
  Activity: Active
Mus musculus [13]
  Activity: inactive
Rattus norvegicus [14]
  Activity: Active
Mus musculus [15]
  ED50: 5.35 mg/kg
Rattus norvegicus [16]
  Activity: inactive
Mus musculus [17]
  Activity: Non-toxic
Rattus norvegicus [18]
  ED50: 50.35 mg/kg
Mus musculus [19]
  Activity: inactive
Mus musculus [20]
  Activity: Non-toxic
Rattus norvegicus [21]
  Activity: Non-toxic
Mus musculus [22]
  Activity: inactive
Mus musculus [23]
  Activity: Non-toxic
Mus musculus [24]
  Activity: Toxic
Mus musculus [25]
  Activity: Non-toxic
Mus musculus [26]
  TD50 (median neurotoxic dose): 48.28 mg/kg
Mus musculus [27]
  Activity: Non-toxic
Rattus norvegicus [28]
  ED50: 13.2 mg/kg
Mus musculus [29]
  Activity: Active
Mus musculus [30]
  Activity: inactive
